Screening results: PubChem, Broad Institute
Wnt act: Wnt/beta-catenin pathway activators, primary screen, cell-based, plate reader, single point; Wnt/beta-catenin reporter cell assay, activator; activation, % at 9.35 µM; 300,000 tested, 1.2% active; in the data active means activation above about 30%, passing the limit was not always enough;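 further: 0% = neutral control wells and 100% = positive control wells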
SR-BI DiI inh: inhibitors of SR-BI mediated HDL lipid uptake, primary screen, ldlA[mSR-BI] cells, fluorescence, single point; 320,000 tested, 0.96% active; Scavenger receptor class B member 1 (Mus musculus), Q61009; ldlA[mSR-BI] CHO cells, DiI-HDL uptake fluorescence, 3 h; inhibition, % at 12.5 µM;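 active means mean replicate inhibition of at least 70% and a set share of replicates each scoring 70 or more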;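 further: 0% = median of neutral control wells and 100% = median of positive control wells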
Target sequence (Q61009 whole entry, looked up): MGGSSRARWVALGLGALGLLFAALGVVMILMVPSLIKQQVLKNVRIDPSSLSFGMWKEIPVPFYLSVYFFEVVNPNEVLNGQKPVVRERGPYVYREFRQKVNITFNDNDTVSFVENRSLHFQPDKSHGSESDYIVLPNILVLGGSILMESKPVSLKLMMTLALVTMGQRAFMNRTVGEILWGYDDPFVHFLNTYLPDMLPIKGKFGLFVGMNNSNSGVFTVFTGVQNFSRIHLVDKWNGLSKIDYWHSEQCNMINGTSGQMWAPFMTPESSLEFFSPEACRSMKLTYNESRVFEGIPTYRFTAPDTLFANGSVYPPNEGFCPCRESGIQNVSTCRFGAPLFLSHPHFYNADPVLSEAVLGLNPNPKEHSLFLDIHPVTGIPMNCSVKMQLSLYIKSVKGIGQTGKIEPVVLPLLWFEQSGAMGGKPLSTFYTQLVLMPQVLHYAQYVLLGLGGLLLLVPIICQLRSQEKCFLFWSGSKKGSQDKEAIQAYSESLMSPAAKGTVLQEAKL
HSF-1 act: HSF-1 activators, primary screen, NIH3T3-HGL cells, MG132 stress, luminescence, single point. 300,000 tested, 1.7% active. activation, % at 9 µM. NIH3T3-HGL HSF-1 luciferase reporter, 8 h; 100% = twice DMSO control signal;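 active means mean replicate activation of at least 50% with a set share of replicates each reaching 50%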;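 further: 0% = median of the neutral control wells and 100% = twice that signal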
SR-BI DiI-HDL act: activators of SR-BI mediated DiI-HDL uptake, primary screen, ldlA[mSR-BI] CHO cells, DiI fluorescence; activation, % at 12.5 µM; 320,000 tested, 0.096% active; 3 h; 100 = double the neutral-control signal; AID 504775, 2011;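 active means mean replicate activation of at least 60% and every replicate at or above 60%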;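 further: 0% = median plate neutral-control signal and 100% = twice that signal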
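Assay system: CHO ldlA[mSR-BI] cells, LDL receptor-null, SR-BI overexpressing; medium: Ham's F12 with 0.5% BSA, HEPES 25 mM, pH 7.4; also added: DiI-HDL 10 µg/mL; timing: 3 h uptake period with compound, 37 °C; signal: DiI fluorescence, bottom read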
MITF TRPM1 HTS: activators of MITF-driven TRPM1 promoter reporter, primary screen, cell-based, SK-MEL-5, luciferase, single point | activation, % at 12.5 µM | AID 588334, 2011 | SK-MEL-5 TRPM1-promoter luciferase, 24 h; % of positive control, neutral wells = 0 | 300,000 tested, 0.75% active;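 active means mean activation of at least 80% with every replicate also reaching 80%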;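 further: 0% = neutral control wells and 100% = parthenolide positive control wells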
An asterisk follows results filed as active; ? = inconclusive; . = not tested or not shown. An excerpt weighted towards active compounds, which were near 3.6% of everything screened.

SMILES	Wnt act	SR-BI DiI inh	HSF-1 act	SR-BI DiI-HDL act	MITF TRPM1 HTS
O=C(COc1ccc(/C=C\[N+](=O)[O-])cc1)N1CCOCC1	-1	-16	181*	16	-6
COc1ccc(-c2nn(C)c(=O)c3ccccc23)cc1NC(=O)COc1ccc(C)cc1	0	92*	33	-92	-19
Cc1ccc(/C=C/C(=O)Nc2nc3ccccc3[nH]2)cc1	28	-4	32	4	107*
Fc1cc(Cl)c(OCc2noc(-c3ccsc3)n2)c(Cl)c1	0	22	36	-22	90*
COc1cccc(NC(=O)Nc2ccc3nc(C)c(C)nc3c2)c1	0	8	12	-8	26
O=C(Nc1cccc([N+](=O)[O-])c1)c1ccc([N+](=O)[O-])o1	-5	.	.	.	.
CCNC(=O)c1cccc(NC(=O)c2cc(C3CC3)nc3c2cnn3C(C)C)c1	-1	75*	.	-75	-3
Cc1ccc(CC2(C)C(=O)Nc3c(Cl)ccc(Cl)c32)cc1 (stereo not given)	-9	.	.	.	.
Cc1ccc(S(=O)(=O)Cn2nnnc2CN(Cc2ccco2)CC2CCCO2)cc1 (stereo not given)	.	-22	59*	22	9
Cc1cn2c(=O)c3ncn(C4OC(CO)C(O)C4O)c3n(C)c2n1 (stereo not given)	0	.	.	.	.
CCOC(=O)CSc1nc2ccccc2c(=O)n1NC(=O)c1ccccc1	38*	-8	-24	8	49
CC(=O)C1=C(C)NC(SCC(=O)c2ccccc2)=C(C#N)C1c1ccco1 (stereo not given)	.	.	77*	.	.
CCOC(=O)c1c(NC(=O)c2nn(CC)cc2Br)c(C#N)nn1-c1ccccc1	.	61	52*	-61	4
CCOc1cc(/C=N/NC(=O)c2ccc(-c3csc(Nc4ccc(C)cc4)n3)cc2)ccc1OCC(=O)O	?	?	.	-71	-1
Cc1ccc(S(=O)(=O)N2CCN(c3nc(-c4cccs4)nc4ccccc34)CC2)cc1	0	.	.	.	.
Cc1ccc(C(=O)N[C@H](C(=O)Nc2cccc(S(=O)(=O)N3CCOCC3)c2)C(C)C)cc1	-2	.	.	.	.
O=C(Nc1cccs1)Nc1c(F)c(F)c(F)c(F)c1F	22	1	13	-1	3
Cc1ccc(/C=C(\CCC(=O)O)c2nc3ccccc3s2)cc1[N+](=O)[O-]	0	16	45	-16	7
CC(C)(C)C(=O)Nc1cccc(-c2nc3ccccc3[nH]2)c1	1	5	-5	-5	7
O=C(Nc1sc2c(c1C(=O)NCc1ccco1)CCCC2)c1ccc2c(c1)OCO2	18	82*	13	-82	100*
Cc1nn(-c2ccccc2)c2sc(C(=O)NC3CCCCC3)cc12	.	50	8	-50	2
Clc1ccc(OCc2nc(-c3ccccn3)no2)c(Br)c1	11	21	42	-21	.
CC(=O)Nc1cccc(C)c1	3	0	.	0	2
Cc1cc(C)c(C#N)c(Nc2ccc(F)cc2)n1	-1	10	1	-10	-14
COc1ccc(C(=O)Nc2ccccc2C(=O)NCc2ccco2)cc1OC	48*	37	-7	-37	.
SMILES	Wnt act	SR-BI DiI inh	HSF-1 act	SR-BI DiI-HDL act	MITF TRPM1 HTS
C/C(N)=C(/C#N)C(=O)CSc1nnc(NC(C)C)s1	22	-8	3	8	58
Cc1cccc2nc(CSc3ccc(Cl)cc3)cn12	13	10	-4	-10	101*
COc1ccc(CNC(=O)CN(C(=O)c2csnn2)c2ccccc2F)cc1	0	-7	14	7	-14
Oc1ccc(Cl)cc1-c1cc(-c2ccco2)[nH]n1	6	38	140*	-38	-4
CCOC(=O)c1c(C)[nH]c(C)c1S(=O)(=O)N1CCN(c2ccc(F)cc2)CC1	0	27	63*	-27	4
O=C(Nc1c(F)c(F)c(F)c(F)c1F)c1ccc(Br)o1	-1	.	.	.	.
CCCCNC(=O)C1(N2C(=O)c3ccccc3C2=O)CCCC1	1	.	.	.	.
Cc1ccc(SCC(=O)NC(=O)NCCC(C)C)c(C)c1	41*	-31	4	31	7
COc1ccccc1OCCSc1nc(N)cc(N)n1	15	-18	21	18	.
CC1(C)Oc2c(ccc(O)c2CN2CCOCC2)C2=C1CCCC2	-4	26	.	-26	-2
Cc1ccc(/C=C/C(=O)c2nc3ccccc3[nH]2)cc1	37*	3	25	-3	4
CCC(=O)N1CCCC(C)(C(=O)NS(=O)(=O)c2cccs2)C1 (stereo not given)	0	.	.	.	.
O=[N+]([O-])c1cccc(NC(=S)N2CCN(c3ccccn3)CC2)c1	8	-22	.	22	-19
CCC(C)(C)n1nnnc1C(c1cc2cc(C)cc(C)c2[nH]c1=O)N1CCN(Cc2ccc3c(c2)OCO3)CC1 (stereo not given)	-2	1	54*	-1	.
Cc1ccc(/C=C/C(=O)Nc2nccs2)o1	-3	0	62*	0	30
O=C(CSc1nc2ccccc2[nH]1)c1ccc2c(c1)OCO2	54*	9	.	-9	.
CN1CCN(C(=O)c2cc(COc3ccccc3)on2)[C@@H](c2ccccc2)C1	42*	1	36	-1	91*
O=C(COc1ccc(CO)cc1)Nc1ccc(F)cc1	.	-17	23	17	44
O=C(OCC(=O)N1CCCCC1)c1cc2ccccc2cc1O	.	7	-9	-7	41
COc1ccc(C(=O)Nc2ccc(NC(=O)c3cccc(F)c3)cn2)cc1	-1	76*	6	-76	7
CCN=c1scc(-c2ccco2)n1/N=C/c1ccc(OC)c(O)c1	40*	46	22	-46	72
COC(=O)C1=C(C)N(C)C(=NCc2ccc(C(F)(F)F)cc2)NC1c1cccc(Cl)c1 (stereo not given)	-5	.	.	.	.
COC(=O)c1sc(-c2ccc(C(C)(C)C)cc2)cc1NC(=O)c1ccccc1C(=O)O	46*	.	-39	.	.
CC(C)n1c(=O)c2ccccc2n1Cc1cn(-c2ccccc2)nn1	-4	.	.	.	.
O/N=C/c1cc(Br)cc(Br)c1OCc1ccccc1	-9	16	9	-16	3
C/C(N)=C(/C#N)C(=O)COC(=O)c1cc(C)n(-c2ccc(F)cc2)c1C	-3	19	84*	-19	69
O/N=C/c1ccc(OCc2ccccc2)c(Br)c1	42*	13	66*	-13	73
Cc1cc(N(C)C(=O)c2ccc3c(c2)S(=O)(=O)c2cc(Cl)ccc2C3=O)c(C(F)(F)F)o1	-1	74*	.	-74	11
CC(C)(C)OC(=O)Nc1ccccc1-n1nnnc1C(C(=O)c1ccc(F)cc1)N1CCN(c2ccccn2)CC1 (stereo not given)	-3	.	.	.	.
